Compound activity: PubChem BioAssay, PCMD
Yeast eIF2B – modulators of yeast eIF2B activity. S. cerevisiae eIF2B-epsilon R284H, GCN4-lacZ luminescence. inhibition, % at 25 µM (by protocol). 27,000 tested, 0.91% active;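 active = mutant luminescence inhibited past about 50% while wild type luminescence and mutant growth stay under set limits, limit read from the data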
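Material: yeast eIF2B-epsilon R284H mutant carrying GCN4–beta-galactosidase fusion. Medium: YPD yeast growth medium. Incubation: 16 h growth with compound at 30 °C, 90 min Beta-Glo step. Signal: Beta-Glo luminescence plus absorbance at 595 nm. Evaluation: % inhibition of reporter signal and growth versus controls. Doses: 25 µM single dose.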
Yeast growth tox – Inhibitors of S. cerevisiae growth, toxicity | 30,000 tested, 0.3% active | growth inhibition, % at 25 µM (by protocol) | S. cerevisiae wild-type growth, A595 turbidity, 16 h | AID 685;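 active = mutant and wild-type yeast strains alike exhibit over 30% growth inhibition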;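 also: 0% = untreated cell controls and 100% = YPD media blanks without cells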
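Test system: Wild-type and eIF2Bepsilon-R284H mutant S. cerevisiae, screened separately | Dosing: Single 25 µM compound dose in 0.2% DMSO | Schedule: 16 h compound exposure during growth at 30 °C | Detection: A595 turbidity | Evaluation: Growth inhibition (%) versus cell controls and blanks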
* = called active by the depositor; ! = a repeat was not active. This is a sample that favours compounds with a hit; in the whole collection about 1.1% have one here.

Cc1cc(-c2nc3ccccc3o2)c2ccccc2n1 was read as Yeast eIF2B 4.7 and Yeast growth tox -5.6.
For O=C(Oc1cc(-c2ccccc2)no1)c1ccc(F)cc1 the results were Yeast eIF2B 16.1 and Yeast growth tox 17.9.
O=C(Nc1ccncc1)c1cc2ccccc2oc1=O was read as Yeast eIF2B 50.3* and Yeast growth tox 9.5.
Cc1nc2ccc(-c3ccccc3)cc2o1 was read as Yeast eIF2B 4.7 and Yeast growth tox 32.4*.
N#Cc1c(-c2ccc(Cl)cc2)ccn2nc(C3CCCCC3)nc12 was read as Yeast eIF2B 16.9 and Yeast growth tox 6.1.
For CC(C)CNC(=O)c1ccc(Cl)c(Cl)c1 the results were Yeast eIF2B 9.8 and Yeast growth tox 10.9.
`O=C(CN(Cc1ccccc1F)C(=O)Cn1nnc(-c2cccs2)n1)NC1CCCCC1` gave Yeast eIF2B 24.0 and Yeast growth tox 7.5.
Screening O=C(CSc1nnc(-c2cccs2)n1-c1ccccc1)N1CCc2ccccc21 returned Yeast eIF2B 7.7 and Yeast growth tox -17.5.
For CCOC(=O)CC(=O)CSc1nc(-c2cccnc2)cc(C)c1C#N the results were Yeast eIF2B 3.0 and Yeast growth tox 1.5.
For COc1cccc(C(=O)Nc2cccc(C(=O)N3CCOCC3)c2)c1 the results were Yeast eIF2B 59.2* and Yeast growth tox 8.7.
`O=C(COc1ccc(S(=O)(=O)N2CCOCC2)cc1)Nc1ccccc1C(F)(F)F` gave Yeast eIF2B 14.8 and Yeast growth tox 0.0.
For Oc1ccccc1-c1nnc(-c2ccc(C(F)(F)F)cc2)o1 the results were Yeast eIF2B 52.8* and Yeast growth tox -4.2.
COc1ccc(CN(CC2CCCO2)C(=O)CN2C(=O)COc3ccccc32)cc1OC (stereo not drawn) was read as Yeast eIF2B -22.7 and Yeast growth tox 1.8.
`CCOC(=O)C1=C(c2ccccc2)N=C2SCC(=O)N2C1c1ccc(OC)c(OC)c1` (stereo not drawn) gave Yeast eIF2B 13.3 and Yeast growth tox 6.2.
Screening CCOC(=O)COc1ccc(S(=O)(=O)NCc2ccncc2)cc1 returned Yeast eIF2B -1.5 and Yeast growth tox -11.1.
For CCOC(=O)CN(C(=O)Cn1nnc2ccccc21)C(C(=O)NCCOC)c1ccccc1C (stereo not drawn) the results were Yeast eIF2B 33.1 and Yeast growth tox -12.1.
`Cn1c(SCC(=O)c2ccc3c(c2)OCCO3)nnc1C1CC1` gave Yeast eIF2B -19.4 and Yeast growth tox -0.7.
CC(C)C[C@H](NC(=O)Nc1ccccc1F)C(=O)O was read as Yeast eIF2B 19.3 and Yeast growth tox 11.4.
`O=C(CNC1CCCCC1)N1CCc2ccccc2C1` gave Yeast growth tox 3.5.
`CN1C(=O)NC(c2ccccc2)C2=C1CN(c1cccc(C(F)(F)F)c1)C2=O` (stereo not drawn) gave Yeast eIF2B 52.3* and Yeast growth tox 1.5.
Screening COC(=O)c1cc(O)c(OCc2ccccc2)c(O)c1 returned Yeast eIF2B 69.6* and Yeast growth tox -11.4.
`CSc1nnc(-c2ccccc2)o1` gave Yeast eIF2B 2.0 and Yeast growth tox 4.2.
`Cc1ccc(-c2nc3cc(C)ccc3o2)cc1` gave Yeast eIF2B 15.3 and Yeast growth tox 2.1.
For CCOCC(=O)Nc1cccc(NC(C)=O)c1 the results were Yeast eIF2B 72.2* and Yeast growth tox -0.3.
Screening O=CNCC(=O)NCCc1ccc(Cl)cc1 returned Yeast eIF2B 26.7 and Yeast growth tox 16.6.
`CCOC(=O)c1c(NC(=O)COC)sc2c1CCCC2` gave Yeast eIF2B 64.8* and Yeast growth tox 2.3.
`COC(=O)c1cc(NC(=O)c2ccccc2)c(=O)oc1C/C=N\OCc1ccc(Cl)cc1Cl` gave Yeast eIF2B 7.3 and Yeast growth tox 19.3.
For COc1ccccc1OCc1ccc(C(=O)Nc2ccncc2)o1 the results were Yeast eIF2B 22.1 and Yeast growth tox -1.4.
For Cc1ccc(-n2c(SCC(N)=O)nnc2-c2ccc(S(=O)(=O)N3CCCCC3)cc2)c(C)c1 the results were Yeast growth tox 21.6.
Screening N/C(Cc1ccc(Cl)cc1)=N\OC(=O)c1ccccc1 returned Yeast eIF2B -0.3 and Yeast growth tox 71.2*.
Screening N#CC(C(=O)OC1CCCCC1)c1nc2ccccc2nc1N1CCOCC1 (stereo not drawn) returned Yeast eIF2B 51.4* and Yeast growth tox -12.9.
`C=C(C)CSc1nc(N)c2c(C)c(C)sc2n1` gave Yeast eIF2B 0.6 and Yeast growth tox -7.2.
For COc1cc2ccccc2cc1C(=O)Nc1cccnc1 the results were Yeast eIF2B 18.4 and Yeast growth tox 2.4.
CCC(Sc1nc2sc(C(=O)OC)c(C)c2c(=O)n1N)C(=O)NCC1CCCO1 (stereo not drawn) was read as Yeast eIF2B 50.3* and Yeast growth tox -21.7.
For CCOC(=O)c1c(N)nn(C(=O)C(C)C)c1-c1ccc(OC)cc1 the results were Yeast eIF2B 12.1 and Yeast growth tox -41.0.
For COC(=O)c1sccc1-n1cccc1C(=O)C(=O)N1CC(C)OC(C)C1 (stereo not drawn) the results were Yeast eIF2B 11.3 and Yeast growth tox -5.8.
`CCn1c(NCc2ccccc2Cl)nc2ccccc21` gave Yeast eIF2B 18.7 and Yeast growth tox 4.8.
For COc1ccc(C2NC(=O)C(C)S2)cc1 (stereo not drawn) the results were Yeast eIF2B 14.4 and Yeast growth tox 30.7.
`CCS(=O)(=O)Nc1ccc(C(=O)c2ccccc2)cc1` gave Yeast eIF2B 6.7 and Yeast growth tox 7.9.
For CC(C)OC(=O)CCc1nc2ccccc2[nH]c1=O the results were Yeast eIF2B 60.9* and Yeast growth tox 2.1.
CCCC1COC(Cn2cncn2)(c2ccc(C)cc2)O1 (stereo not drawn) was read as Yeast eIF2B 92.4 and Yeast growth tox 93.4*.
COC(=O)c1ccc(OCC(=O)c2ccccc2)cc1 was read as Yeast eIF2B 22.6 and Yeast growth tox 5.2.
`CCOC(=O)C1(CCSC)NC(c2ccco2)C2C(=O)N(C)C(=O)C21` (stereo not drawn) gave Yeast eIF2B 72.4* and Yeast growth tox -14.4.
COc1ccc(S(=O)(=O)N2CCN(CC(=O)Nc3cc(C(F)(F)F)ccc3Cl)CC2)cc1 was read as Yeast eIF2B 11.6 and Yeast growth tox 2.3.
Screening Fc1ccc(SCCc2ccncc2)cc1 returned Yeast growth tox 58.6*!.
CCOCCCNC(=O)C1CCN(c2cc(C)nc3c(-c4ccc(OC)c(OC)c4)c(C)nn23)CC1 was read as Yeast eIF2B 63.3* and Yeast growth tox -11.5.
Screening Cc1cc(C)c(C(N)=O)c(Nc2cccc3ccccc23)n1 returned Yeast growth tox -3.2.
`CC(=O)/C(C(=N)N1CCN(c2cccc(Cl)c2)CC1)=C(\C)O` gave Yeast eIF2B 60.8*.
`Cc1ccc(CSc2nnc(-c3ccncc3)n2CC2CCCO2)cc1` (stereo not drawn) gave Yeast eIF2B 11.9 and Yeast growth tox 13.0.
Cc1cc(NC(=O)c2ccc(NC(=O)CC(C)C)cc2)no1 was read as Yeast eIF2B 21.6 and Yeast growth tox 26.9.
